TRPC4 block – inhibitors of mouse TRPC4 channel, primary screen, Fluo4 calcium, HEK293 TRPC4beta/mu-opioid cells; B-score at 10 µM; DAMGO-evoked Fluo4 calcium flux; active compounds read low; 300,000 tested, 0.39% active; Short transient receptor potential channel 4 (Mus musculus), Q9QUQ5; AID 2247, 2010;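 active means B-score over 3 SD under the library average, no early fluorescence shift, positive overall ratio signal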
Target sequence (Q9QUQ5 whole entry, looked up): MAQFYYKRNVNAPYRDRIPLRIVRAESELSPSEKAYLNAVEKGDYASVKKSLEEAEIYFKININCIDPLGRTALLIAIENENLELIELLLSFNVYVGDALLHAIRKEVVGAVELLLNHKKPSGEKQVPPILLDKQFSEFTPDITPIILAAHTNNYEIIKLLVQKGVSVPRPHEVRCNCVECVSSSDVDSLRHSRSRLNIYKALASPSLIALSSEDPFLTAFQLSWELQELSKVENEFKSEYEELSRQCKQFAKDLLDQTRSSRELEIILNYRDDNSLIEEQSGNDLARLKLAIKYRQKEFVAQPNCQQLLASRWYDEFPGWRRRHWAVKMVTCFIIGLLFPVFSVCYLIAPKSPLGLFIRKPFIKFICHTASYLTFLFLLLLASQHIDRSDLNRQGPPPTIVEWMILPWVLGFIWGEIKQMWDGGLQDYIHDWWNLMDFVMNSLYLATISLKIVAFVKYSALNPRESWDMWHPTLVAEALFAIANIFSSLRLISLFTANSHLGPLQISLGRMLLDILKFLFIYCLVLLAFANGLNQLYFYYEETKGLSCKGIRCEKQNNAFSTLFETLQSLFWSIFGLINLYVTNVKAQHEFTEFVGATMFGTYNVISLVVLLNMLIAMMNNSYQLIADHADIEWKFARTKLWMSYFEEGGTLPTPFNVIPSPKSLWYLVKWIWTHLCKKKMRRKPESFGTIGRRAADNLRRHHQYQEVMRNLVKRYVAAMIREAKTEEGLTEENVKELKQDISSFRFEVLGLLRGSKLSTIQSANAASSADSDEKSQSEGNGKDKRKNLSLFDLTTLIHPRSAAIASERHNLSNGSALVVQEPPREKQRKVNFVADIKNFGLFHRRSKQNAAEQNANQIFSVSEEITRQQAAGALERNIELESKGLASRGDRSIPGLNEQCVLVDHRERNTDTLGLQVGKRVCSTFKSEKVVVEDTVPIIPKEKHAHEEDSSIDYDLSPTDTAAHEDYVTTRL
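Material: HEK293 cells with stable TRPC4beta plus mu-opioid receptor expression; probe or stimulus: DAMGO in two steps, submaximal then maximal; technique: Fluo4 calcium fluorescence by kinetic imaging, 5 s 1 Hz baseline; measure: integrated fluorescence ratio relative to baseline, converted to per-well B score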
TRPC6 activator – mouse TRPC6 channel activators, primary screen, cell-based, HEK293, membrane potential dye; B-score at 10 µM; HEK293-TRPC6 membrane potential dye fluorescence; active compounds read high; AID 2550, 2010; 310,000 tested, 0.13% active; Short transient receptor potential channel 6 (Mus musculus), Q61143;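 active means B-score of the integrated fluorescence ratio above library mean plus 3 SD, and starting fluorescence ratio within library mean plus 5 SD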;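 further: higher score means more depolarization so channel activation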
TRPC4 agonist – activators of mouse TRPC4 channel, primary screen, Fluo4 calcium, HEK293 TRPC4beta/mu-opioid cells; Short transient receptor potential channel 4 (Mus musculus), Q9QUQ5; Fluo4 calcium fluorescence; active compounds read high; B-score at 10 µM; 310,000 tested, 0.49% active; AID 2237, 2010;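 active means B-score above 5 SD of library B-scores, and initial fluorescence ratio not above library mean plus 5 SD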;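 further: positive B-score marks a calcium rise read as TRPC4 activation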
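System – HEK293 cells stably co-expressing mouse TRPC4beta and mu-opioid receptor · Signal – Fluo4 calcium-sensitive dye fluorescence, kinetic, 1 Hz baseline · Benchmarks – buffer (low) and maximal DAMGO (high) · Read-out – B score of integrated fluorescence ratio per well · Incubation – dye loading 45 min room temperature, 110 s kinetic read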
TRPC4 potent – positive allosteric modulators of TRPC4, primary screen, cell-based, mouse TRPC4beta, HEK293 mu-opioid, Fluo-4 calcium | DAMGO EC20, Fluo-4 Ca2+ flux; active compounds read high | B-score at 10 µM | 310,000 tested, 0.42% active;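 active means B-score of calcium response area above 5 SD of library B-scores, with initial fluorescence ratio within 5 SD of library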
TRPC6 inhibitor – mouse TRPC6 channel inhibitors, primary screen, cell-based, HEK293, membrane potential dye. ACh-evoked depolarization; active compounds read low. 310,000 tested, 1.1% active. B-score at 10 µM;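 active means B-score under library mean minus 3 SD, initial fluorescence not abnormally high, positive integrated signal ratio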;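 further: B-score derived from integrated fluorescence ratio over the kinetic read; more negative B-score means stronger inhibition of depolarization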
TRPC4 sel inh 2 – mouse TRPC4 off-target activity of TRPC6 inhibitors, second screen. HEK293 TRPC4/MOR, membrane potential dye fluorescence; channel activated by saturating DAMGO dose. shares compounds with TRPC6 inhibitor. 920 tested, 42% active. inhibition, % at 10 µM. AID 2776;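 active means compounds whose fluorescence signal differed from control wells by over 3 SD, either direction, in both duplicate plates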
TRPC4 spec – mouse TRPC4 modulation by TRPC6 hits, confirmation, selectivity assay for TRPC6 inhibitor project, cell-based, HEK293 TRPC4/mu-opioid, membrane potential dye; shares compounds with TRPC6 inhibitor; membrane potential fluorescence; activity change, negative = inhibition, % at 10 µM; 920 tested, 61% active;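 active means rise or fall in signal beyond 3 SD of buffer-only wells in both replicate plates, either sign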;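 further: integrated kinetic ratio of fluorescence range over baseline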
HEK293 MPD ctr 2-1 – nonspecific membrane potential effects, parental HEK293, confirmation, counter-screen for TRPC6 inhibitor project, cell-based, second counter screen. shares compounds with TRPC6 inhibitor. parental HEK293 membrane potential dye fluorescence; maximal acetylcholine challenge after compound addition. signal change vs control, % at 10 µM. 920 tested, 31% active. AID 2779, 2010;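 active means membrane potential signal moving either way by over 3 SD of the maximum-effect control, in both duplicate plates, meaning non-specific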
HEK293 MPD ctr-1 – membrane potential modulation in parental HEK293, confirmation, counter-screen for TRPC6 inhibitor project, cell-based; parental HEK293 membrane potential dye fluorescence; membrane potential signal change, % at 10 µM; shares compounds with TRPC6 inhibitor; AID 2780, 2010; 920 tested, 60% active;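 active means membrane potential signal shifting up or down by more than 3 SD of buffer-only wells, on both duplicate plates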
HEK293 MPD ctr-2 – parental HEK293 membrane potential modulation, confirmation, counter-screen for TRPC6 modulator project, cell-based; membrane potential dye fluorescence; membrane potential signal change, % at 10 µM; shares compounds with TRPC6 inhibitor; 2,400 tested, 51% active; AID 488924, 2010;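 active means membrane potential signal moves up or down beyond 5 SD from buffer-only wells, on both duplicate plates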
HEK293 MPD ctr 2-2 – second check of TRPC6 modulator effects in parental HEK293 cells; 2,400 tested, 14% active; membrane potential dye fluorescence; after compound, maximal acetylcholine stimulation; shares compounds with TRPC6 inhibitor; inhibition, % at 10 µM;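 active means membrane potential signal drops by more than 5 SD from the mean control signal, in both duplicate plates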
TRPC4 ctr mod – TRPC4 modulation by TRPC6 hit compounds, confirmation, selectivity assay for TRPC6 modulator project, cell-based, HEK293 TRPC4/mu-opioid, membrane potential dye, mouse. shares compounds with TRPC6 inhibitor. 2,400 tested, 69% active. percent change from control (negative = decrease, positive = increase), % at 10 µM. membrane potential fluorescence;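 active means membrane potential signal moved up or down beyond 5 SD of buffer control wells, in both duplicate plates, actives on both sides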
TRPC4 ctr inh 2 – second check of whether TRPC6 modulators also affect mouse TRPC4. shares compounds with TRPC6 inhibitor. HEK293 TRPC4/mu-opioid, membrane potential dye fluorescence; stimulated with maximal-effect DAMGO. inhibition, % at 10 µM. 2,400 tested, 55% active. AID 488928;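 active means drop in membrane potential signal beyond 5 SD of the control wells in both duplicate plates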;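 further: TRPC4 counter screen for TRPC6 hits run under conditions tuned for TRPC6 not TRPC4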
TRPC6 inh conf – mouse TRPC6 channel inhibitors, confirmation, HEK293 cells, membrane potential dye, duplicate; shares compounds with TRPC6 inhibitor; ACh-evoked depolarization; inhibition, % at 10 µM; 3,300 tested, 43% active; AID 488960, 2010;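 active means fluorescence ratio falls more than 5 SD below the full-stimulation control mean, in both duplicate runs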;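 further: integrated fluorescence ratio of peak minus minimum over baseline after agonist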
TRPC6 act confirm – mouse TRPC6 channel activators, confirmation, HEK293 cells, membrane potential dye, duplicate; shares compounds with TRPC6 inhibitor; HEK293-TRPC6 membrane potential dye fluorescence, FDSS; activation, % at 10 µM; 2,800 tested, 11% active;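 active means ratio signal rise beyond 5 SD above unstimulated control wells' mean, seen in both duplicate runs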
Each line names hits and unclear results; the compound was inactive in the other large screens (follow-up assays come after a bar, where shown). Only some compounds are listed: those with a hit (about 2.3% of all), similar ones and a draw of the others.

CCN1CCN(C(=O)CN2C(=O)c3ccccc3S2(=O)=O)CC1	none
O=C(CNCC1CCCO1)Nc1ccc(N2CCCCCC2)cc1 (stereo not given)	TRPC6 inhibitor -6.3 | HEK293 MPD ctr-2 inactive | HEK293 MPD ctr 2-2 inactive | TRPC4 ctr mod -16% | TRPC4 ctr inh 2 33% | TRPC6 inh conf inactive | TRPC6 act confirm inactive
Oc1ccc(-c2nc3ccccc3s2)c(O)c1	TRPC6 inhibitor -5.37 | HEK293 MPD ctr-2 inactive | HEK293 MPD ctr 2-2 inactive | TRPC4 ctr mod inactive | TRPC4 ctr inh 2 inactive | TRPC6 inh conf inactive | TRPC6 act confirm inactive
CSc1nc(N)c2c3c(sc2n1)CN(C)CC3	TRPC6 inhibitor -7 | HEK293 MPD ctr-2 -124% | HEK293 MPD ctr 2-2 inactive | TRPC4 ctr mod -25% | TRPC4 ctr inh 2 inactive | TRPC6 inh conf inactive | TRPC6 act confirm inactive
CCCCNc1nc2c(c(=O)n(Cc3ccccc3)c(=O)n2C)n1C	none
Cc1ccc(Cl)cc1N1CCN(CC(=O)Nc2ccc(CN3CCCCC3)cc2)CC1	TRPC6 inhibitor -5.5 | HEK293 MPD ctr-2 152% | HEK293 MPD ctr 2-2 inactive | TRPC4 ctr mod 19% | TRPC4 ctr inh 2 76% | TRPC6 inh conf 44%
CCN(CC)c1ccc(CN2CCC(C(=O)NCc3ccc(C)cc3)CC2)cc1	TRPC6 inhibitor -5.1 | HEK293 MPD ctr-2 inactive | HEK293 MPD ctr 2-2 inactive | TRPC4 ctr mod inactive | TRPC4 ctr inh 2 77% | TRPC6 inh conf 58% | TRPC6 act confirm inactive
Cc1nnc(N/N=C/c2ccccc2C(F)(F)F)n1N	none
O=C(N/C(=C/c1cn(-c2ccccc2)nc1-c1ccccc1)C(=O)N1CCOCC1)c1ccc(Cl)cc1Cl	none
CCC(C)NC(=O)CCC(=O)Nc1ccc2nc(N3CCOCC3)cc(C)c2c1 (stereo not given)	TRPC6 inhibitor -5.5 | HEK293 MPD ctr-2 -260% | HEK293 MPD ctr 2-2 inactive | TRPC4 ctr mod -44% | TRPC4 ctr inh 2 38% | TRPC6 inh conf 40% | TRPC6 act confirm inactive
CCN(CC)S(=O)(=O)c1ccc(N2CCOCC2)c(NC(=O)c2ccccc2)c1	none
Cc1sc2ncnc(N(C)Cc3cccs3)c2c1C	none
CCOC(=O)c1c(NC(=O)COC)sc(C)c1C	none
CCN(CC#CCC(O)(c1ccccc1)c1ccccc1)C(C)C	none
COCCCn1c(=N)c(C(=O)NC2CCCCC2)cc2c(=O)n3ccccc3nc21	TRPC6 inhibitor -6.1 | HEK293 MPD ctr-2 inactive | HEK293 MPD ctr 2-2 inactive | TRPC4 ctr mod inactive | TRPC4 ctr inh 2 49% | TRPC6 inh conf 64% | TRPC6 act confirm inactive
COc1cc(=O)[nH]c(SCC(=O)Nc2nc3c(s2)CCCC3)n1	none
Cc1cc(/C=C2\SC(=S)NC2=O)c(C)[nH]1	TRPC6 activator 27, TRPC6 inhibitor -6.4 | HEK293 MPD ctr-2 782% | HEK293 MPD ctr 2-2 active | TRPC4 ctr mod 107% | TRPC4 ctr inh 2 42% | TRPC6 inh conf inactive | TRPC6 act confirm 164%
COc1ccc(S(=O)(=O)N2CCCCCC2)cc1NC(=O)Cc1ccccc1F	TRPC6 activator 16, TRPC6 inhibitor -8.9 | HEK293 MPD ctr-2 inactive | HEK293 MPD ctr 2-2 inactive | TRPC4 ctr mod inactive | TRPC4 ctr inh 2 inactive | TRPC6 inh conf inactive | TRPC6 act confirm inactive
Cc1ccc(-c2cc3cccc[n+]3cc2-c2ccc(C)cc2)cc1	TRPC6 inhibitor -5.75 | HEK293 MPD ctr-2 -134.0% | HEK293 MPD ctr 2-2 inactive | TRPC4 ctr mod -20.0% | TRPC4 ctr inh 2 29.0% | TRPC6 inh conf 60.5% | TRPC6 act confirm inactive
Cc1ccccc1Cn1c(=N)n(CC(O)c2ccco2)c2ccccc21 (stereo not given)	TRPC4 block -6, TRPC6 inhibitor -5.25 | HEK293 MPD ctr-2 143.0% | HEK293 MPD ctr 2-2 inactive | TRPC4 ctr mod 49.0% | TRPC4 ctr inh 2 99.0% | TRPC6 inh conf 48.0%

Screening results (PubChem BioAssay)
